Assay outcomes as filed in PubChem BioAssay.
Yeast growth inh: yeast BB579 growth reduction in restrictive medium; S. cerevisiae BB579 growth, OD615, 48 h; inhibition, % at 10 µM; 140,000 tested, 0.51% active;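 active = inhibition above a set limit, 3 SD over the mean compound inhibition, cut at about 44% in these data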
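controls = amphotericin B 10 µg/mL, positive | assay system = DeaD yeast strain BB579 | schedule = 48 h compound exposure at 30 °C after 4 h preincubation | detection = OD615 turbidity measurement | medium = restrictive CSMM-D medium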
Measles CPE: protection of cells from measles virus; 140,000 tested, 1.5% active; Measles virus-infected cells, CPE protection, absorbance; protection (pct of control), % at 4 µM; in the data active = protection mostly above about 24%, no sharp cut-off; inactive = mostly below about 26%
RAM inhibit: yeast RAM network inhibition; 190,000 tested, 1.8% active; S. cerevisiae dse1pr::URA3 reporter, 5-FOA growth OD615, 2 d; analog-sensitive cbk1-as2 kinase mutant strain; inhibition, % at 50 µM;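 active = inhibition above a set limit, 3 SD over mean compound inhibition, cut at about 8.4% in these data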;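 note: inhibition rescues growth on 5-FOA so higher OD means more RAM inhibition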
Yeast lifespan up: extends the lifespan of yeast | inhibition of the nicotinamide effect, % at 10 µM | S. cerevisiae growth with nicotinamide, OD615; deaD strain in restrictive glucose medium | 130,000 tested, 0.68% active;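 active = inhibition above a set limit, placed 3 SD over the median of all compounds, cut at about 26% in these data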
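Assay system: engineered S. cerevisiae DeaD replicative-lifespan strain, galactose-grown log-phase cells; medium: restrictive CSMM-D dextrose medium; also added: nicotinamide, 1.5 mM, co-present with compound; schedule: 48 h compound exposure at 30 °C, humidified; detection: absorbance at 615 nm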
Mdm2 ligase inh: blocks human Mdm2 ubiquitin ligase activity. cell-based MDM2 ubiquitination luciferase reporter, 2 h; 0 = plate control, 100 = twice control, blank-subtracted. signal enhancement, % at 5 µM. 210,000 tested, 0.11% active. AID 1230;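 active = signal enhancement of 30% or more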;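 note: luminescence tracks abundance of the self-degrading MDM2-luciferase fusion protein; higher signal means inhibition of MDM2 E3 ligase activity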
Target sequence (Q00987 whole entry, looked up, the tested form may be a part): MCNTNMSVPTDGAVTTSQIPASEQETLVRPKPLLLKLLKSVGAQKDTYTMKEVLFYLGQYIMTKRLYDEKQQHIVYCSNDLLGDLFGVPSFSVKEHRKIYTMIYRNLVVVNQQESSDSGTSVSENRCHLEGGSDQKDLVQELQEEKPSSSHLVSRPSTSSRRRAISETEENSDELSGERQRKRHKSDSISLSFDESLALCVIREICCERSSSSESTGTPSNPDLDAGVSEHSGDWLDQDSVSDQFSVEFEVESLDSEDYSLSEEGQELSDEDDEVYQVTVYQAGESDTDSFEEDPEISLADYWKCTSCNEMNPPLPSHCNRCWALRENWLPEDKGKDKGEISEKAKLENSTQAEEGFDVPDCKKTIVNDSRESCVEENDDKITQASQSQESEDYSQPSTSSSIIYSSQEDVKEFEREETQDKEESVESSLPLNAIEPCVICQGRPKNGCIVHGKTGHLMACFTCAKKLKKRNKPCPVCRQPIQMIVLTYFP
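Material: Stable MDM2–luciferase fusion reporter cells | Amount: 2000 cells seeded into each well | Dosing: One concentration, 5 µM, with 0.2% DMSO | Incubation: 4 h cell settling then 2 h compound exposure, 37 °C | Measured by: Luciferase luminescence | Read-out basis: % enhancement relative to plate controls after blank subtraction | Benchmarks: Control and blank well means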
INS promoter inh: TRM-6 insulin promoter activity inhibition; TRM-6 cells, insulin promoter-eGFP reporter, imaging; reporter expression induced with tamoxifen; inhibition, % at 2 µM; 130,000 tested, 0.9% active; AID 1273;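 active = inhibition above the mean plus 3 SD, with well images judged a real hit on visual review, cut at about 60% in these data, passing the limit was not always enough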
Of the large screens only hits and unclear results are named; the others gave an inactive call. Most compounds without a hit are left out; they make up all but 4% or so of the library.

COc1ccc(C(=O)N/N=C/c2cc3ccccc3[nH]c2=S)cc1	RAM inhibit 9.5
CC(NC(=O)C1CCCC1)C1CC2CCC1C2 (stereo not drawn)	INS promoter inh 71.4
Cc1cccc2nc(-c3ccccc3)nc(N[C@@H](CO)c3ccccc3)c12	none
CCNC(=O)NC(=O)COC(=O)C1CSC2(C)CCC(=O)N12 (stereo not drawn)	none (no result: Yeast growth inh, Measles CPE, Yeast lifespan up, INS promoter inh)
O=C(NC(=S)N1CCN(c2nc(-c3ccccc3)cs2)CC1)c1cncc(Br)c1	none (no result: Yeast growth inh, Measles CPE, Yeast lifespan up)
O=C(COc1ccc(F)cc1)NNC(=O)c1cc2ccccc2oc1=O	none
CCOC(=O)c1c(NC(=O)CSc2nnc(C)s2)sc2c1CCC(C)C2 (stereo not drawn)	RAM inhibit 8.9 (no result: Yeast lifespan up)
CCN(C(=O)COC(=O)CNC(=O)c1ccc(C)s1)c1ccccc1	none (no result: Yeast growth inh, Measles CPE, Yeast lifespan up)
Cc1ccc2[nH]c3c(=O)n(N)c(C)nc3c2c1	INS promoter inh 93.8 (no result: Yeast growth inh, Measles CPE, Yeast lifespan up)
O=C1NC(=S)N/C1=C/c1cc([N+](=O)[O-])ccc1O	none
Cc1ccc(C)c(S(=O)(=O)NCc2ccc(C(=O)N3CC(C)OC(C)C3)cc2)c1 (stereo not drawn)	none (no result: Yeast lifespan up, Mdm2 ligase inh)
NC(=O)C1CCN(Cc2nc3cc(C(F)(F)F)ccc3c(=O)[nH]2)CC1	none (no result: Yeast growth inh, Measles CPE, RAM inhibit, Yeast lifespan up, INS promoter inh)
Cn1cnnc1Sc1ccc(/C=C/C(=O)c2ccc(O)cc2)cc1[N+](=O)[O-]	RAM inhibit 8.4 (no result: Yeast growth inh, Measles CPE, Yeast lifespan up)
Cc1[nH]n(-c2ccccc2)c(=O)c1C(C[N+](=O)[O-])c1ccc(Cl)cc1 (stereo not drawn)	none
CCc1ccc(/C=C2/C(=O)N(CC)C(=S)N2C)s1	INS promoter inh 69.2
CCOC(=O)c1c(-c2ccc(C)o2)csc1NC(=O)CSc1nnnn1-c1ccccc1	RAM inhibit 8.6
COc1cc(NC(=O)CSc2nnnn2-c2ccccc2)cc(OC)c1OC	Measles CPE 104.2
O=c1cc(N2CCCCC2)c(-c2ccccc2)n[nH]1	none (no result: Yeast growth inh, Measles CPE, Yeast lifespan up, INS promoter inh)
CCOC(=O)CC(=O)CSc1nc2ccc(OC)cc2cc1C	none (no result: Yeast growth inh, Measles CPE, Yeast lifespan up, INS promoter inh)
CC(=O)OC1c2ccccc2C(=O)N1c1ccccc1C (stereo not drawn)	none (no result: INS promoter inh)
CCC(c1nnc(SCC(=O)N2CC3(C)CC2CC(C)(C)C3)o1)N(C)C (stereo not drawn)	Measles CPE 48 (no result: INS promoter inh)
CC(=O)c1ccc2c(c1)C1C=CCC1C(C(=O)O)N2 (stereo not drawn)	none (no result: Yeast growth inh, Measles CPE, Yeast lifespan up)
CCc1ccccc1NC(=S)N(Cc1ccco1)C(C)c1cccs1 (stereo not drawn)	none (no result: Yeast growth inh, Measles CPE, Yeast lifespan up)
C=CCOc1nc(-c2ccncc2)nc2ccccc12	Measles CPE 30.0 (no result: INS promoter inh)
CCCNC(=O)[C@H](Cc1c[nH]c2ccccc12)NC(=O)c1ccccc1Cl	Measles CPE 31.5
CN(CC(CC(=O)Nc1nncs1)c1ccccc1)S(=O)(=O)c1ccc(Br)cc1 (stereo not drawn)	none (no result: INS promoter inh)
C/C(N)=C(/C#N)C(=O)CSc1nc2ccccc2c(=O)n1-c1ccc(C)cc1	none
O=C(c1ccc(Oc2cc(Cl)cc(Cl)c2)o1)N1CCCCC1	none (no result: Yeast growth inh, Measles CPE, RAM inhibit, Yeast lifespan up, INS promoter inh)
O=c1cc(-c2ccccc2)[nH]n1-c1ccc([N+](=O)[O-])cc1	none
Oc1ccccc1N=Nc1nc(-c2ccccc2)c(-c2ccccc2)[nH]1	RAM inhibit 8.6
CCC(CC)C(=O)OCC(=O)Nc1cc(OC)c([N+](=O)[O-])cc1C	INS promoter inh 63.6
CCOC(=O)C1(C)C=C(Nc2ccccc2)C(=O)N1c1ccccc1 (stereo not drawn)	INS promoter inh 71.4 (no result: Yeast growth inh, Measles CPE, Yeast lifespan up)
COc1ccc(N2C(=O)CC(N(C)CCc3ccc(OC)c(OC)c3)C2=O)cc1 (stereo not drawn)	none (no result: Yeast growth inh, Measles CPE, Yeast lifespan up)
CC1CCN(c2oc(Cc3cccc4ccccc34)nc2C#N)CC1	RAM inhibit 10
O=S1(=O)C=C(Sc2nnc(-c3ccccc3)o2)c2ccccc21	Yeast lifespan up 43.3
NNc1ncnc2scc(-c3ccc(Cl)cc3)c12	none (no result: INS promoter inh)
Cc1ccc(-c2nc(CSc3nc4ccccc4c(=O)n3C)cs2)cc1	RAM inhibit 11
Cc1ccc2c(c1)-c1nc3ccccc3cc1C2=NC1CCCCC1	Yeast growth inh 47.0 (no result: INS promoter inh)
